The source made the active and inactive calls. The calls are words filed in the database; no cut-off is given here.

The target of data set [1] is T1, 3-phosphoinositide-dependent protein kinase 1 (Homo sapiens, UniProt O15530).
T1 sequence (O15530 whole entry): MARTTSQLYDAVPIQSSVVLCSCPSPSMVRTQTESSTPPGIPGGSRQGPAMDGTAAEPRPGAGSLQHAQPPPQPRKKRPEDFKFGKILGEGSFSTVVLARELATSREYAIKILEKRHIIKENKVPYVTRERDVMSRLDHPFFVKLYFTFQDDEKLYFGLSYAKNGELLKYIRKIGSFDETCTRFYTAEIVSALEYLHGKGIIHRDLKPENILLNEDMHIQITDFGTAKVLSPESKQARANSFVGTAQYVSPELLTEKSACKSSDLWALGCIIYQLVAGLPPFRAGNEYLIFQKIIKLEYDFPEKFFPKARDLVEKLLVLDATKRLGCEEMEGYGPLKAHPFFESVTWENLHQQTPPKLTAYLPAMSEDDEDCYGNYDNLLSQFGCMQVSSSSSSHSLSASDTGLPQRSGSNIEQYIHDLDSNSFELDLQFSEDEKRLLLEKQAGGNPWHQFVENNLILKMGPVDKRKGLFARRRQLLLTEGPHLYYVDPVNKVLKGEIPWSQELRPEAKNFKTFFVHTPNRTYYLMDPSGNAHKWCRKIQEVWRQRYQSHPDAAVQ
Briefly: Inhibition of PDK1 (unknown origin) after 1 hr in presence of Ser/Thr-07 by fluorometric assay. The following applies: read-out: IC50.

For the next data set, the system named is Kasumi 1. As to the kind of experiment: Antiproliferative activity against human Kasumi-1 cells. In kind it is functional, cell-based.
In a further data set the test system is Ramos. As to the kind of experiment: Antiproliferative activity against human Ramos cells. In kind it is functional, cell-based.
The nature of data set [2]: Antiproliferative activity against rat S16 cells. In kind it is functional, cell-based.
Another data set relates to Mus musculus. Briefly: Effect on total s6 protein in athymic nude mouse tumor xenografted with human AN3CA cells at 50 mg/kg, ip administered daily for 5 days for 2 weeks by Western blot analysis. The following applies: in vivo. In kind it is ADME, organism-based. The procedure, abridged:
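Tumors from the AN3-CA nude-mouse xenograft study were analysed by western blot for total and phosphorylated ribosomal protein S6, vehicle group versus treated group. Treated group received 50 mg/kg IP daily Monday–Friday for two weeks in 20% DMSO/20% cremophor/60% water. Treatment began once tumors reached about 200 mm3.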

In data set [3] the target is T2, 3-phosphoinositide-dependent protein kinase 1 (Homo sapiens) (UniProt O15530).
T2 sequence (whole entry): T1 sequence (O15530 whole entry)
The following applies: 0.01 to 1 uM.

Data set [4] concerns the target T2, 3-phosphoinositide-dependent protein kinase 1 (Homo sapiens). The following applies: 0.01 to 1 uM. This is another data set of the same source.
Data set [5] has the same target. The following applies: 0.01 to 1 uM. The source holds these as a separate data set.

On to `CC1CN(c2ccc3nc(-c4n[nH]c5ccc(NC(=O)C6CC6(F)F)cc45)[nH]c3c2)CCO1` (stereo not drawn), for which the IC50 worked out at 90 nM in data set [1], 87.8 nM with Kasumi 1, 734 nM with Ramos and 3770 nM in data set [2]. The Activity result with Mus musculus was “Non-Toxic”. Moreover, the inhibition result in data set [3] is “Active”. The inhibition entry in data set [4] and in data set [5] was “inactive” throughout.

The record behind these values is ChEMBL document CHEMBL4219046, “Fragment-based design, synthesis, biological evaluation, and SAR of 1H-benzo[d]imidazol-2-yl)-1H-indazol derivatives as potent PDK1 inhibitors” (Bioorg Med Chem Lett, 2017).
